Assay outcomes from PubChem.
The list is not random: actives were taken first. Their share in the collection is about 4.1%.
KCNK9 block: blocks the human KCNK9 two-pore domain potassium channel; HEK293 KCNK9, FluxOR thallium flux fluorescence; hits give low values; B-score at 10 µM; 310,000 compounds, 1.2% hits; AID 488922;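 active means ratio B-score over 3 SD below the library mean, with starting fluorescence within 5 SD of its mean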;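 further: negative B-score means less thallium flux so channel inhibition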
Cl transport mod: modulates chloride dependent transport by human KCC2; Q9H2X9; KCC2 cells, thallium flux FluoZin-2 fluorescence; B-score of Tl+ flux slope (higher = more flux/activation; lower = inhibition) at 10 µM; 190,000 compounds, 2.2% hits; AID 1456;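 active means thallium flux slope and its plate-corrected score both differing from the plate sample mean at a set confidence after two filtering rounds, in either direction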;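 further: slope of fluorescence scaled to starting intensity during 10 to 20 s after thallium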
KCNK3 block: human KCNK3 channel inhibition, primary screen. AID 602410. CHO-KCNK3 thallium flux, FluxOR fluorescence; hits give low values. 340,000 compounds, 0.84% hits. B-score at 10 µM;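 active means B-score under library mean minus 4 SD, starting fluorescence ratio at most library mean plus 5 SD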;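 further: more negative B-score means stronger inhibition of thallium flux through KCNK3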
hERG protect: compounds protecting human hERG from proarrhythmic drug block. CHO-hERG, FluxOR thallium flux, dofetilide IC70 present. activation (rescue from dofetilide block), less the hit threshold, % at 10 µM. Q12809. 310,000 compounds, 0.51% hits;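 active means activation above the mean of controls blocked by dofetilide plus 5 SD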;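 further: thallium influx through hERG after potassium depolarization seen as dye fluorescence rise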
KCNQ1 act: potentiators or activators of human KCNQ1 potassium channel | CHO-K1 KCNQ1, thallium flux FluxOR fluorescence; hits give high values | B-score at 10 µM | 310,000 compounds, 0.35% hits | AID 2648;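 active means fluorescence ratio B-score, a plate-corrected score, at least three library SD, with initial intensity B-score within 5 SD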
Target sequence (P51787 whole entry, looked up): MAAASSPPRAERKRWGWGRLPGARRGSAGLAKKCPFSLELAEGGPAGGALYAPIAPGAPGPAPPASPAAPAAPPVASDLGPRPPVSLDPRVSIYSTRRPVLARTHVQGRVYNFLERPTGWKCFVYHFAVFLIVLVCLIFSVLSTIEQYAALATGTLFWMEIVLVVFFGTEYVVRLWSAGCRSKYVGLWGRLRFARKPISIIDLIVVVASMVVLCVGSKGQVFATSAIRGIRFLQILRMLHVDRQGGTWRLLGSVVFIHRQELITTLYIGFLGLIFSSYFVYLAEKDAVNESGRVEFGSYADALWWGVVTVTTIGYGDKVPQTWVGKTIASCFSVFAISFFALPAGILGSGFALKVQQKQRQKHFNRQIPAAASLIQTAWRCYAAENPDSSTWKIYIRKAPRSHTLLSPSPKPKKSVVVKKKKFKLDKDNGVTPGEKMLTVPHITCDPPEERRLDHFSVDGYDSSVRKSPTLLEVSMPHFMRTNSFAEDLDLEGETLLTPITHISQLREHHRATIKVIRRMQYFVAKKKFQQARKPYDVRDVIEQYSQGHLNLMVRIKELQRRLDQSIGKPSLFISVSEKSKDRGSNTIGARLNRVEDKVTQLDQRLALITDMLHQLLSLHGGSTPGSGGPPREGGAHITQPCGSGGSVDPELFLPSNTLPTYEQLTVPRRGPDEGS
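Medium – assay buffer, equal DMSO in all wells · Material – CHO-K1 cell line with stable KCNQ1 potassium channel expression · Signal – kinetic FluxOR thallium fluorescence, 10-s 1-Hz baseline, 110-s post-stimulus read · Compound – single concentration per compound, DMSO matched to controls · Schedule – 37 °C overnight plating, 90-min dark dye load, 20-min compound pretreatment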
KCNQ1 block: inhibitors of human KCNQ1 potassium channel | P51787 | CHO-K1 KCNQ1, FluxOR thallium flux fluorescence; hits give high values | B-score at 10 µM | 310,000 compounds, 1.3% hits | AID 2642;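 active means compounds whose thallium flux B-score, printed positive for inhibition, exceeds three library SD while starting fluorescence stays within three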;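 further: channel opened by potassium depolarization with thallium stimulus after 20 min compound exposure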
KCC2 secondary: confirmation of human KCC2 transport modulators; shares compounds with Cl transport mod; HEK293-KCC2, thallium flux, FluoZin2 fluorescence; hits give high values; normalised thallium flux (F/F0 slope) at 10 µM; 3,700 compounds, 15% hits; AID 1713;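 active means thallium flux slope above the same plate's solvent-only control mean plus 3 SD; inconclusive means the two replicate wells disagree; inactive means no significant difference from solvent-only control wells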
KCC2 bumet counter: bumetanide-insensitive thallium flux in KCC2 cells with ouabain, counter-screen; shares compounds with Cl transport mod; HEK293-KCC2 + bumetanide/ouabain, thallium flux FluoZin2; hits give high values; normalized thallium flux at 10 µM; 3,700 compounds, 49% hits;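 active means thallium entry rate above the same plate's blocked-transporter control wells by more than 3 SD; inconclusive means the two repeat wells disagree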;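 further: raw slope of fluorescence over initial fluorescence between 10 and 20 s after thallium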
KCC2 secondary2: KCC2 (human) modulation, second secondary assay; shares compounds with Cl transport mod; HEK293-KCC2, thallium flux FluoZin2 fluorescence; actives lie on both sides; F/F0 rise rate, 10–20 s post-thallium; normalized thallium flux at 10 µM; 3,700 compounds, 23% hits;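 active means thallium flux slope more than 3 SD above or below the plate's solvent-only control mean, mostly below; inconclusive means the two repeat wells disagreed; inactive means no significant shift from solvent-only controls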;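 further: raw slope with 0.1% DMSO as baseline and bumetanide as block control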
HEK293 Tl flux: acts in parental HEK cells, KCC2 counter-screen; thallium flux rate (normalised fluorescence) at 10 µM; AID 1716; shares compounds with Cl transport mod; HEK293 parental cells, thallium flux FluoZin2, ouabain; baseline-ratio fluorescence slope, 10–20 s after thallium; 3,700 compounds, 46% hits;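 active means thallium flux rate significantly above the same plate's solvent-only control wells, beyond their mean plus 3 SD; inconclusive means the two replicate wells gave conflicting results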
KCC2 retest ouab: modulates human KCC2 on retest with ouabain; shares compounds with Cl transport mod; HEK293-KCC2, thallium flux FluoZin2 fluorescence; bidirectional: low = inhibitor, high = activator; raw Tl+ flux slope (below DMSO = inhibition, above = activation) at 10 µM; 3,700 compounds, 48% hits;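 active means thallium flux slope beyond 3 SD from same-plate DMSO control mean in most replicates, usually higher, sometimes lower; inconclusive means repeat tests gave conflicting results; inactive means no significant difference from controls in most replicates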;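 further: slope of initial-normalized fluorescence between seconds 10 and 20 after thallium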
HEK293 Tl flux2: counter-screen for KCC2 modulators: effect in parental HEK293 cells. thallium flux FluoZin-2 fluorescence slope. 3,700 compounds, 33% hits. thallium flux slope at 10 µM. shares compounds with Cl transport mod;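 active means thallium flux slope above the same plate's solvent-control mean plus 3 SD in both duplicate wells; inconclusive means duplicate wells that disagreed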;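 further: run without ouabain in cells lacking the KCC2 cotransporter; slope of fluorescence scaled to its starting value between 10 and 20 s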
Active calls of the source: *; i = inactive; ? = inconclusive; . = not tested or not shown.

SMILES	KCNK9 block	Cl transport mod	KCNK3 block	hERG protect	KCNQ1 act	KCNQ1 block	KCC2 secondary	KCC2 bumet counter	KCC2 secondary2	HEK293 Tl flux	KCC2 retest ouab	HEK293 Tl flux2
CCOC(=O)c1[nH]c2ccc(Br)cc2c1NC(=O)CCN1CCC(C(=O)OCC)CC1	i	-0.0054	i	-16	i	i	0.0091	0.0064	?	0.0078	0.018	0.011
COc1cc(/C=C/c2cc(C(F)(F)F)[nH]c(=O)n2)cc(OC)c1OC	.	-2.1	i	.	.	.	.	.	.	.	.	.
O=C1C=C(O)c2[nH]c(=O)ccc2C1=O	.	.	i	.	.	.	.	.	.	.	.	.
COc1cccc(-c2nnc(NC(=O)c3ccc4ncsc4c3)o2)c1	i	8.8*	i	-22	i	i	0.013*	0.038*	0.032	0.017*	0.033*	?
COc1cccc(CC(=O)N2CCC(n3nccc3NC(=O)C3CCOC3)CC2)c1 (stereo not drawn)	i	.	i	-6	i	i	.	.	.	.	.	.
CCN(c1ccccc1)S(=O)(=O)c1ccc(C(=O)Nc2ncccc2O)cc1	i	.	i	-12	i	i	.	.	.	.	.	.
CC(/C=C1\SC(=S)N(CCCC(=O)Nc2ccc(C(=O)O)c(O)c2)C1=O)=C\c1ccccc1	i	-4.7*	.	-20	i	i	0.0061	0.0043	0.026	0.0068	0.014*	0.0095
CC(OC(=O)c1cccc(S(=O)(=O)N2CCCCC2)c1)C(=O)NC1CCCCC1C (stereo not drawn)	i	.	i	-15	i	i	.	.	.	.	.	.
Clc1ccccc1OCCN1CCCCC1	i	.	i	-3	i	i	.	.	.	.	.	.
COc1ccc(CNC(=O)C[C@H]2C[C@H](C(=O)N3CCCCC3)[C@@]3(CCc4ccccc4)c4[nH]c5ccc(Cl)cc5c4CCN3C2=O)cc1OC	.	.	i	.	.	.	.	.	.	.	.	.
Cc1ccc(C(=O)n2nc(-c3ccccc3)nc2NCc2ccco2)cc1	i	-0.044	i	-8	i	i	.	.	.	.	.	.
CC1CCN(c2nc3ccc(C(=O)NCCCN4CCCCC4C)cc3s2)CC1 (stereo not drawn)	i	.	i	-10	i	i	.	.	.	.	.	.
O=C(COC(=O)c1ccccc1O)Nc1cccnc1Cl	i	1.9	i	-9	i	i	.	.	.	.	.	.
CCC(=Nc1ccc(Cc2ccncc2)cc1)c1c(O)n(C)c(=O)n(C)c1=O	.	-3.2*	i	.	.	.	0.0078	?	0.024*	0.0079	?	0.012
Nc1c(C(=O)O)sc2nc(-c3ccccc3)cc(-c3ccc(F)cc3)c12	i	-5.4*	i	-15	i	i	0.0089	0.012*	0.028	0.0069	0.012*	0.01
NC(=O)/C(=N\OC(=O)c1ccco1)c1nc(-c2ccc(Br)cc2)cs1	i	3.7*	i	-15	i	i	0.0075	0.013*	0.025*	0.011*	0.018	0.0087
Cc1cccc(-c2n[nH]c(=S)n2/N=C/c2cccs2)c1	i	41*	i	-11	9*	i	0.019*	0.08*	0.034	0.054*	0.054*	0.016*
CSc1ccccc1NC(=O)CN(C)CC(=O)NCc1ccccc1	i	-1.8	i	-2	i	i	.	.	.	.	.	.
Cc1ccc(O)c(N=Cc2cc(Cc3ccccc3)cc([N+](=O)[O-])c2O)c1	i	-3.8*	i	-16	i	i	0.0067	?	0.032	0.0035	0.014*	?
Brc1cccc(-c2nnc(SCc3nc4ccccc4[nH]3)o2)c1	i	20*	i	-5	i	i	0.0075	0.0054	0.032	0.0077	0.019	0.01
CC(C)(C)NC(=O)C(=O)NNC(=O)COc1ccccc1	i	4.4	i	-2	i	i	.	.	.	.	.	.
CC(C)(C)NS(=O)(=O)c1ccc(NC(=O)C2CC(=O)N(CCc3ccc(F)cc3)C2)cc1 (stereo not drawn)	i	.	i	-5	i	i	.	.	.	.	.	.
O=C(Nc1nc2ccccc2s1)C1CCCN1S(=O)(=O)c1ccc(Cl)cc1 (stereo not drawn)	i	.	i	-12	i	i	0.0073	0.0048	0.03	0.0083	0.018	0.011
CCCCOP(=O)(OCCCC)C1(C)CC(=O)CC(C)(C)C1 (stereo not drawn)	.	.	i	.	.	.	.	.	.	.	.	.
CCOc1ccc(NC(=S)NC(=O)c2ccco2)cc1	i	184*	i	6.1*	12*	i	0.063*	0.18*	0.048*	0.11*	0.098*	0.041*
SMILES	KCNK9 block	Cl transport mod	KCNK3 block	hERG protect	KCNQ1 act	KCNQ1 block	KCC2 secondary	KCC2 bumet counter	KCC2 secondary2	HEK293 Tl flux	KCC2 retest ouab	HEK293 Tl flux2
Cn1cccc1/C=N/NC(=O)c1cccnc1	i	3*	i	-4	i	i	0.0076	0.0045	0.028	0.008	0.018	0.01
COc1ccc(CCNC(=O)C/C(C)=N/NC(=O)COc2ccc(C)cc2Br)cc1OC	i	.	i	-14	i	i	.	.	.	.	.	.
Cc1cc(C)n(CCC(=O)Nc2ccc3c(c2)OCCO3)n1	i	.	i	-11	i	i	.	.	.	.	.	.
O=C(NC(=S)Nc1ccc(CN2CCOCC2)cc1)c1ccco1	i	11*	i	-15	i	i	?	0.034*	0.034	0.013*	0.039*	0.012*
O=C(CCNC(=O)c1ccccc1)NNC(=O)COc1ccccc1Cl	.	.	i	.	.	.	.	.	.	.	.	.
Cc1cc(/C=C2/SC(=S)N(c3cccc(Cl)c3)C2=O)c(C)n1-c1cccnc1	i	.	i	-12	i	i	.	.	.	.	.	.
Cc1ccc(N2C(=O)N(CC(=O)Nc3cc(Cl)ccc3C)C(=O)C2C)cc1 (stereo not drawn)	i	.	i	-1	i	i	.	.	.	.	.	.
Cc1ccc(NC(=O)CSCC(=O)Nc2cccc3ncccc23)cc1	i	.	i	-17	i	i	.	.	.	.	.	.
Cc1n[nH]c(=S)n1/N=C/c1cccc(OCc2ccccc2)c1	i	16*	i	-8	i	i	0.017	0.027*	0.033	0.014*	0.022*	0.016*
